Test system in one series: not listed separately
The series is described as follows: Antitumor activity against CLL6 cells isolated from CLL patient assessed as cell viability after 48 hrs by FACS analysis. The series is classed as functional, cell-based. The note with it: Homo sapiens, CLL6, 48 h. The method in brief: (§1)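 Primary CLL patient cells or JVM-2 line cultured 48 h (37 °C, 5% CO2) in RPMI + 10% FBS with graded compound. Stained 30 min at 37 °C with 40 nM DiOC6 and 10 μg/mL PI, then flow cytometry (525 nm DiOC6, 600 nm PI). Viability = % DiOC6+/PI− relative to untreated or vehicle control. EC50 and SE fitted from dose–response curves.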
As for `CN1C(=O)N[C@H]2[C@@H]3NC(=O)c4ccc(I)n4[C@@H]3C[C@]21O`, the EC50 was 12.9 µM.

Test system in a further series: not listed separately
The series is described as follows: Antitumor activity against CLL3 cells isolated from CLL patient assessed as cell viability after 48 hrs by FACS analysis. The series is classed as functional, cell-based. The note with it: Homo sapiens. The method in brief:
as §1
On to `CN1C(=O)N[C@H]2[C@@H]3NC(=O)c4ccc(I)n4[C@@H]3C[C@]21O`, for which the EC50 was determined as 6.61 µM.

The subject of the next series is Liver. The series is described as follows: Metabolic stability in mouse liver microsomes at 100 uM measured after 1 hr by LC/MS analysis in presence of 1 mM NADPH. The series is classed as ADME.
Settings: not given
In short, it runs like this: (§2)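 Microsomes (final protein 5 mg/mL, mouse or human) in 0.1 M sodium phosphate pH 7.4 with compound at 100 μM final (DMSO <1%). Preincubated 5 min at 37 °C, started with NADPH (1 mM final), run 60 min at 37 °C with agitation. Stopped with MeOH and centrifuged; supernatant analysed by LCMS. Controls: zero time, no NADPH, heat-inactivated microsomes, and 7-ethoxycoumarin as CYP substrate.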
Turning to `CN1C(=O)N[C@H]2[C@@H]3NC(=O)c4cccn4[C@@H]3C[C@]21O`, the Stability result is on record as “Stable”.

Consider `CCOc1ccc2ccc(=O)oc2c1` [ETHOXYCOUMARIN], for which the Stability result is given as “Unstable”.

Test system in another series: not listed separately
As to the kind of experiment: Antitumor activity against CLL1 cells isolated from CLL patient assessed as cell viability after 48 hrs by FACS analysis. The series is classed as functional, cell-based. The note with it: Homo sapiens. In short, it runs like this: as §1
A general note: A flow cytometer gives signals particle by particle.
With `CN1C(=O)N[C@H]2[C@@H]3NC(=O)c4cc(Br)cn4[C@@H]3C[C@]21O`, the EC50 is 19.4 µM.

Take `CN1C(=O)N[C@H]2[C@@H]3NC(=O)c4cccn4[C@@H]3C[C@]21O`: the EC50 stood at 541 µM.

On to `CN1C(=O)N[C@H]2[C@@H]3NC(=O)c4cc(I)c(I)n4[C@@H]3C[C@]21O`, for which the EC50 was 26.4 µM.

For `CN1C(=O)N[C@H]2[C@@H]3NC(=O)c4ccc(I)n4[C@@H]3C[C@]21O`, the EC50 amounted to 5.96 µM.

Test system in another series: not listed separately
As to the kind of experiment: Antitumor activity against CLL5 cells isolated from CLL patient assessed as cell viability after 48 hrs by FACS analysis. The series is classed as functional, cell-based. The note with it: Homo sapiens. The method in brief:
as §1
With `CN1C(=O)N[C@H]2[C@@H]3NC(=O)c4ccc(I)n4[C@@H]3C[C@]21O`, the EC50 amounted to 3.06 µM.

A further series concerns Liver microsome. As to the kind of experiment: Metabolic stability in human liver microsomes at 100 uM measured after 1 hr by LC/MS analysis in presence of 1 mM NADPH. The series is classed as ADME.
Settings: not given
The method in brief: as §2
(In general: Microsomes from liver hold many membrane-bound enzymes, among them those of drug oxidation.)
On to `CN1C(=O)N[C@H]2[C@@H]3NC(=O)c4cccn4[C@@H]3C[C@]21O`, for which the Stability result is reported as “Stable”.

With `CCOc1ccc2ccc(=O)oc2c1` [ETHOXYCOUMARIN], the Stability entry is reported as “Unstable”.

Test system in the next series: not listed separately
The series is described as follows: Antitumor activity against human JVM2 cells assessed as cell viability after 48 hrs by FACS analysis. The format is functional, cell-based. The note with it: JVM-2, 48 h. In short, it runs like this: as §1
Consider `CN1C(=O)N[C@H]2[C@@H]3NC(=O)c4cc(Br)cn4[C@@H]3C[C@]21O`, for which the concentration for a half-maximal effect (EC50) came to 71.5 µM.

On to `CN1C(=O)N[C@H]2[C@@H]3NC(=O)c4cccn4[C@@H]3C[C@]21O`, for which the EC50 came to 120 µM.

Turning to `CN1C(=O)N[C@H]2[C@@H]3NC(=O)c4cc(I)c(I)n4[C@@H]3C[C@]21O`, the EC50 came to 49 µM.

`CN1C(=O)N[C@H]2[C@@H]3NC(=O)c4ccc(I)n4[C@@H]3C[C@]21O`: the concentration for a half-maximal effect (EC50) worked out at 2.62 µM.

Test system in the next series: not listed separately
As to the kind of experiment: Antitumor activity against CLL4 cells isolated from CLL patient assessed as cell viability after 48 hrs by FACS analysis. The series is classed as functional, cell-based. The following applies: Homo sapiens. In short, it runs like this: as §1
On to `CN1C(=O)N[C@H]2[C@@H]3NC(=O)c4ccc(I)n4[C@@H]3C[C@]21O`, for which the EC50 was determined as 3.04 µM.

Test system in the next series: not listed separately
As to the kind of experiment: Antitumor activity against CLL2 cells isolated from CLL patient assessed as cell viability after 48 hrs by FACS analysis. The series is classed as functional, cell-based, Homo sapiens. The following applies: Homo sapiens, CLL2, 48 h. In short, it runs like this: as §1
Regarding `CN1C(=O)N[C@H]2[C@@H]3NC(=O)c4cc(Br)cn4[C@@H]3C[C@]21O`, the EC50 worked out at 9.22 µM.

As for `CN1C(=O)N[C@H]2[C@@H]3NC(=O)c4cccn4[C@@H]3C[C@]21O`, the EC50 amounted to 3.9 µM.

Turning to `CN1C(=O)N[C@H]2[C@@H]3NC(=O)c4cc(I)c(I)n4[C@@H]3C[C@]21O`, the EC50 turned out to be 96 µM.

As for `CN1C(=O)N[C@H]2[C@@H]3NC(=O)c4ccc(I)n4[C@@H]3C[C@]21O`, the EC50 came out at 0.73 µM.

The next series deals with HeLa. The series is described as follows: Antitumor activity against human HeLa cells assessed as cell viability by MTT assay.
Settings: not given
The format is functional, cell-based. In short, it runs like this: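 Adherent HeLa cells exposed to compound, then medium replaced with 0.5 mg/mL MTT in phenol-red-free RPMI and incubated overnight at 37 °C. Lysed with 15% SDS/0.015 M HCl and OD read at 570 nm once formazan dissolved. EC50 and SE derived from dose–response curves.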
(Formazan colour is commonly taken as a measure of viable cells.)
`CN1C(=O)N[C@H]2[C@@H]3NC(=O)c4cccn4[C@@H]3C[C@]21O`: the EC50 stood at 61.5 µM.

With `CN1C(=O)N[C@H]2[C@@H]3NC(=O)c4cc(I)c(I)n4[C@@H]3C[C@]21O`, the EC50 worked out at 262 µM.

With `CN1C(=O)N[C@H]2[C@@H]3NC(=O)c4ccc(I)n4[C@@H]3C[C@]21O`, the EC50 worked out at 1.18 µM.

Broadly, the EC50 is the concentration giving half of the maximal effect.
